Measured values taken from ChEMBL document CHEMBL1134841, “Antimalarial alkoxylated and hydroxylated chalcones [corrected]: structure-activity relationship analysis” (J Med Chem, 2001).
Each block holds one compound with its values, some of them ahead of it.

Tests used:
[1] = system: Plasmodium falciparum; assay: Inhibition of [3H]hypoxanthine incorporation in Plasmodium falciparum K1; assay type: functional, organism-based
Outline: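 K1 (chloroquine-resistant) parasites cultured in RPMI-1640 with 5% sodium bicarbonate and 10% type O human serum. DMSO stocks were serially diluted 10-fold in medium, covering a 10^6-fold range. Infected erythrocytes at 1–2% parasitemia and 1.5% hematocrit were incubated at 37 °C in a candle jar for 24 h. [3H]hypoxanthine was then added for a further 24 h, cells harvested and scintillation counted. IC50 from nonlinear logistic fit versus untreated control.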

[2] = Ratio of average life span of compound-treated mice (100 mg/kg, ip, 3 days) to that of mice treated with chloroquine (T/C-CQ); assay type: functional
Outline: (§1)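 Swiss albino mice (male, 4 weeks, ~25 g) inoculated ip with 10^7 P. berghei ANKA parasitized erythrocytes (day 0). Test compound 100 mg/kg/day ip in DMSO, days 1–3, three mice per compound. Control infected groups: DMSO or 4'-butoxy-2,4-dimethoxychalcone (100 mg/kg in DMSO, ip, days 1–3), or chloroquine (52 mg/kg ip in 0.5% Tween buffer pH 7.4, day 1). Survival followed; ratio of mean life spans.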

[3] = system: Mus musculus; assay: Ratio of average life span of compound-treated mice (100 mg/kg, ip, 3 days) to that of mice receiving DMSO (T/C-untreated); assay type: functional; outline: as §1
[4] = system: Mus musculus; assay: Ratio of average life span of compound-treated mice (100 mg/kg, ip, 3 days) to that of mice treated with 4''-butoxy-2,4-dimethoxychalcone (comp.41); assay type: functional; outline: as §1

Compound: COc1ccc(C(=O)/C=C/c2ccc(C(F)(F)F)cc2)c(OC)c1
T/C-CQ [2]: 0.84
T/C untreated [3]: 1.67
IC50 ([1]; Plasmodium falciparum, 48 h): 5.9 µM
T/C 41 [4]: 1.67

Compound: COc1ccc(/C=C/C(=O)c2ccc(O)cc2O)c(OC)c1
IC50 ([1]; Plasmodium falciparum, 48 h): 56.4 µM

Compound: O=C(/C=C/c1ccc(Cl)cc1Cl)c1ccc(O)cc1
IC50 ([1]; Plasmodium falciparum, 48 h): 24.5 µM

Compound: CCOc1ccc(C(=O)/C=C/c2ccnc3ccccc23)cc1
IC50 ([1]; Plasmodium falciparum, 48 h): 100 µM

Compound: COc1ccc(C(=O)/C=C/c2ccc(O)cc2)cc1
T/C-CQ [2]: 0.7
T/C untreated [3]: 1.41
IC50 ([1]; Plasmodium falciparum, 48 h): 7 µM
T/C 41 [4]: 1.47

Compound: COc1ccc(C(=O)/C=C/c2ccccc2)c(OC)c1
IC50 ([1]; Plasmodium falciparum, 48 h): 55.5 µM

Compound: COc1ccc(C(=O)/C=C/c2ccc(Cl)cc2Cl)c(OC)c1
IC50 ([1]; Plasmodium falciparum, 48 h): 18.8 µM

Compound: COc1ccc(C(=O)/C=C/c2ccc([N+](=O)[O-])cc2)c(OC)c1OC
IC50 ([1]; Plasmodium falciparum, 48 h): 22.5 µM

Compound: COc1ccc(C(=O)/C=C/c2ccccc2)c(OC)c1OC
IC50 ([1]; Plasmodium falciparum, 48 h): 15.8 µM

Compound: COc1ccc(C(=O)/C=C/c2ccc(Cl)cc2Cl)c(OC)c1OC
T/C-CQ [2]: 0.48
T/C untreated [3]: 0.94
IC50 ([1]; Plasmodium falciparum, 48 h): 5.4 µM
T/C 41 [4]: 0.94

Compound: COc1ccc(C(=O)/C=C/c2ccc(Cl)c(Cl)c2)c(OC)c1
IC50 ([1]; Plasmodium falciparum, 48 h): 298 µM

Compound: COc1ccc(C(=O)/C=C/c2ccc(OC)cc2OC)cc1
T/C-CQ [2]: 0.46
T/C untreated [3]: 0.92
IC50 ([1]; Plasmodium falciparum, 48 h): 6.4 µM
T/C 41 [4]: 0.97

Compound: O=C(/C=C/c1ccccc1)c1ccc(O)cc1 [4'-HYDROXYCHALCONE]
IC50 ([1]; Plasmodium falciparum, 48 h): 29.6 µM

Compound: CCCCOc1ccc(C(=O)/C=C/c2ccc(OC)cc2OC)cc1
T/C-CQ [2]: 0.57
T/C untreated [3]: 1.08
IC50 ([1]; Plasmodium falciparum, 48 h): 108 µM

Compound: COc1ccc(C(=O)/C=C/c2ccc(N(C)C)cc2)c(OC)c1 (stereo in doubt; 103)
IC50 [1]: 55.3 µM

Compound: COc1ccc(C(=O)/C=C/c2ccc(C)cc2)c(OC)c1OC
IC50 ([1]; Plasmodium falciparum, 48 h): 25.6 µM

Compound: O=C(/C=C/c1ccccc1Cl)c1ccc(O)cc1
IC50 ([1]; Plasmodium falciparum, 48 h): 61.7 µM

Compound: O=C(/C=C/c1ccc(Cl)cc1)c1ccc(O)cc1O
T/C-CQ [2]: 0.71
T/C untreated [3]: 1.41
IC50 ([1]; Plasmodium falciparum, 48 h): 12.3 µM
T/C 41 [4]: 1.48

Compound: COc1ccc(C(=O)/C=C/c2ccc(F)cc2F)c(OC)c1
T/C-CQ [2]: 0.52
T/C untreated [3]: 1.04
IC50 ([1]; Plasmodium falciparum, 48 h): 6.2 µM
T/C 41 [4]: 1.04

Compound: COc1ccc(C(=O)/C=C/c2ccnc3ccccc23)c(OC)c1OC
IC50 ([1]; Plasmodium falciparum, 48 h): 60 µM

Compound: CCN(CC)CCCC(C)Nc1ccnc2cc(Cl)ccc12 (stereo unspecified) [CHLOROQUINE]
T/C untreated [3]: 1.81
T/C 41 [4]: 1.71

Compound: O=C(/C=C/c1ccc(F)cc1F)c1ccc(O)cc1O
T/C-CQ [2]: 1.23
T/C untreated [3]: 1.73
IC50 ([1]; Plasmodium falciparum, 48 h): 16 µM
T/C 41 [4]: 1.78

Compound: COc1ccc(/C=C/C(=O)c2ccc(OC)c(OC)c2OC)c(OC)c1
IC50 ([1]; Plasmodium falciparum, 48 h): 16.5 µM

Compound: COc1ccc(C(=O)/C=C/c2cnc3ccccc3c2)c(OC)c1
T/C-CQ [2]: 0.65
T/C untreated [3]: 1.29
IC50 ([1]; Plasmodium falciparum, 48 h): 2.2 µM
T/C 41 [4]: 1.29

Compound: COc1ccc(C(=O)/C=C/c2ccc(F)cc2)cc1
T/C-CQ [2]: 1.22
T/C untreated [3]: 2.2
IC50 ([1]; Plasmodium falciparum, 48 h): 14.4 µM
T/C 41 [4]: 1.83

Compound: COc1ccc(C(=O)/C=C/c2ccnc3ccccc23)c(OC)c1
IC50 ([1]; Plasmodium falciparum, 48 h): 27 µM

Compound: COc1ccc(C(=O)/C=C/c2ccc(F)cc2Cl)c(OC)c1
IC50 ([1]; Plasmodium falciparum, 48 h): 600 µM

Compound: O=C(/C=C/c1ccnc2ccccc12)c1ccc(O)cc1
IC50 ([1]; Plasmodium falciparum, 48 h): 51 µM

Compound: O=C(/C=C/c1cnc2ccccc2c1)c1ccc(O)cc1O
T/C-CQ [2]: 0.77
T/C untreated [3]: 1.08
IC50 ([1]; Plasmodium falciparum, 48 h): 16.1 µM
T/C 41 [4]: 1.11

Compound: COc1ccc(C(=O)/C=C/c2ccc(-c3ccccc3)cc2)c(OC)c1OC
IC50 ([1]; Plasmodium falciparum, 48 h): 26.2 µM

Compound: O=C(/C=C/c1ccnc2ccccc12)c1ccc(O)cc1O
IC50 ([1]; Plasmodium falciparum, 48 h): 92.8 µM

Compound: COc1ccc(C(=O)/C=C/c2ccc(F)cc2)c(OC)c1OC
T/C-CQ [2]: 0.69
T/C untreated [3]: 1.37
IC50 ([1]; Plasmodium falciparum, 48 h): 9.5 µM
T/C 41 [4]: 1.37

Compound: CCOc1ccc(C(=O)/C=C/c2ccc(Cl)cc2Cl)cc1
IC50 ([1]; Plasmodium falciparum, 48 h): 96 µM

Compound: CCOc1ccc(C(=O)/C=C/c2ccccc2)cc1
IC50 ([1]; Plasmodium falciparum, 48 h): 43 µM

Compound: COc1ccc(C(=O)/C=C/c2ccccc2Cl)c(OC)c1OC
IC50 ([1]; Plasmodium falciparum, 48 h): 41.5 µM

Compound: O=C(/C=C/c1ccncc1)c1ccc(O)cc1O
IC50 ([1]; Plasmodium falciparum, 48 h): 122 µM

Compound: COc1ccc(C(=O)/C=C/c2ccc(F)cc2F)c(OC)c1OC
IC50 ([1]; Plasmodium falciparum, 48 h): 18.5 µM

Compound: COc1ccc(C(=O)/C=C/c2cccc(Cl)c2)c(OC)c1OC
IC50 ([1]; Plasmodium falciparum, 48 h): 24.4 µM

Compound: O=C(/C=C/c1cccc(Cl)c1)c1ccc(O)cc1
IC50 ([1]; Plasmodium falciparum, 48 h): 33.1 µM

Compound: CCc1ccc(/C=C/C(=O)c2ccc(OC)c(OC)c2OC)cc1
IC50 ([1]; Plasmodium falciparum, 48 h): 16.5 µM

Compound: O=C(/C=C/c1cccc2ccccc12)c1ccc(O)cc1O
IC50 ([1]; Plasmodium falciparum, 48 h): 24.8 µM

Compound: COc1ccc(C(=O)/C=C/c2ccc(N(C)C)cc2)c(OC)c1OC
IC50 ([1]; Plasmodium falciparum, 48 h): 18 µM

Compound: COc1ccc(C(=O)/C=C/c2ccc(Cl)cc2)c(OC)c1OC
IC50 ([1]; Plasmodium falciparum, 48 h): 14.5 µM

Compound: COc1ccc(C(=O)/C=C/c2ccc([N+](=O)[O-])cc2)c(OC)c1 (stereo in doubt; 115)
IC50 [1]: 100 µM

Compound: O=C(/C=C/c1cccc2ccccc12)c1ccc(O)cc1
IC50 ([1]; Plasmodium falciparum, 48 h): 39.9 µM

Compound: O=C(/C=C/c1cnc2ccccc2c1)c1ccc(O)cc1
IC50 ([1]; Plasmodium falciparum, 48 h): 41 µM

Compound: COc1ccc(C(=O)/C=C/c2ccc([N+](=O)[O-])cc2)c(OC)c1 (stereo in doubt; 109)
IC50 [1]: 415 µM

Compound: COc1ccc(C(=O)/C=C/c2cccc3ccccc23)c(OC)c1
IC50 ([1]; Plasmodium falciparum, 48 h): 320 µM

The remaining lines, values ahead:

IC50 ([1]; Plasmodium falciparum, 48 h): 24.1 µM
Compound: CCOc1ccc(C(=O)/C=C/c2ccc(F)cc2)cc1

IC50 ([1]; Plasmodium falciparum, 48 h): 30.4 µM
Compound: O=C(/C=C/c1ccc(C(F)(F)F)cc1)c1ccc(O)cc1

IC50 ([1]; Plasmodium falciparum, 48 h): 27.5 µM
Compound: O=C(/C=C/c1ccc2ccccc2c1)c1ccc(O)cc1

IC50 ([1]; Plasmodium falciparum, 48 h): 540 µM
Compound: CCOc1ccc(C(=O)/C=C/c2ccc(C#N)cc2)cc1

IC50 ([1]; Plasmodium falciparum, 48 h): 30 µM
Compound: CCOc1ccc(C(=O)/C=C/c2ccc(OC)cc2OC)cc1

IC50 ([1]; Plasmodium falciparum, 48 h): 16 µM
Compound: COc1ccc(C(=O)/C=C/c2ccc(Cl)cc2Cl)cc1

IC50 ([1]; Plasmodium falciparum, 48 h): 25 µM
Compound: COc1ccc(/C=C/C(=O)c2ccc(OC)c(OC)c2OC)cc1

IC50 ([1]; Plasmodium falciparum, 48 h): 70 µM
Compound: COc1ccc(C(=O)/C=C/c2ccc(C)cc2)cc1

IC50 ([1]; Plasmodium falciparum, 48 h): 43 µM
Compound: COc1ccc(C(=O)/C=C/c2ccnc3ccccc23)cc1

IC50 ([1]; Plasmodium falciparum, 48 h): 19 µM
Compound: COc1ccc(C(=O)/C=C/c2ccc(C(F)(F)F)cc2)cc1

IC50 ([1]; Plasmodium falciparum, 48 h): 38 µM
Compound: O=C(/C=C/c1ccc(Cl)cc1)c1ccc(O)cc1

IC50 ([1]; Plasmodium falciparum, 48 h): 39 µM
Compound: CCOc1ccc(C(=O)/C=C/c2ccc([N+](=O)[O-])cc2)cc1

IC50 ([1]; Plasmodium falciparum, 48 h): 26.5 µM
Compound: O=C(/C=C/c1ccc(C(F)(F)F)cc1)c1ccc(O)cc1O

IC50 ([1]; Plasmodium falciparum, 48 h): 21.7 µM
Compound: COc1ccc(/C=C/C(=O)c2ccc(OC)cc2)cc1 [4,4'-DIMETHOXYCHALCONE]

IC50 ([1]; Plasmodium falciparum, 48 h): 24 µM
Compound: CCOc1ccc(C(=O)/C=C/c2ccc(C(F)(F)F)cc2)cc1

IC50 ([1]; Plasmodium falciparum, 48 h): 33 µM
Compound: CCOc1ccc(C(=O)/C=C/c2ccc(OC)cc2)cc1

IC50 ([1]; Plasmodium falciparum, 48 h): 24.9 µM
Compound: CCOc1ccc(C(=O)/C=C/c2cnc3ccccc3c2)cc1

IC50 ([1]; Plasmodium falciparum, 48 h): 128 µM
Compound: COc1ccc(/C=C/C(=O)c2ccc(OC)cc2OC)cc1 [METOCHALCONE]

IC50 ([1]; Plasmodium falciparum, 48 h): 322 µM
Compound: COc1ccc(C(=O)/C=C/c2ccc(F)cc2)c(OC)c1

IC50 ([1]; Plasmodium falciparum, 48 h): 30 µM
Compound: CCOc1ccc(C(=O)/C=C/c2ccc(N(C)C)cc2)cc1

IC50 ([1]; Plasmodium falciparum, 48 h): 32.2 µM
Compound: COc1ccc(/C=C/C(=O)c2ccc(O)cc2)cc1

IC50 ([1]; Plasmodium falciparum, 48 h): 20.4 µM
Compound: O=C(/C=C/c1ccc([N+](=O)[O-])cc1)c1ccc(O)cc1

IC50 ([1]; Plasmodium falciparum, 48 h): 25.8 µM
Compound: Cc1cccc(/C=C/C(=O)c2ccc(O)cc2)c1

IC50 ([1]; Plasmodium falciparum, 48 h): 21.7 µM
Compound: O=C(/C=C/c1ccc(F)cc1)c1ccc(O)cc1

IC50 ([1]; Plasmodium falciparum, 48 h): 542 µM
Compound: COc1ccc(C(=O)/C=C/c2ccc(Br)cc2)c(OC)c1

IC50 ([1]; Plasmodium falciparum, 48 h): 26.8 µM
Compound: COc1ccc(C(=O)/C=C/c2ccc(F)cc2F)cc1

IC50 ([1]; Plasmodium falciparum, 48 h): 342 µM
Compound: COc1ccc(C(=O)/C=C/c2ccc(Cl)cc2)c(OC)c1

IC50 ([1]; Plasmodium falciparum, 48 h): 38 µM
Compound: CCOc1ccc(C(=O)/C=C/c2ccc(C)cc2)cc1

IC50 ([1]; Plasmodium falciparum, 48 h): 28.1 µM
Compound: CCOc1ccc(C(=O)/C=C/c2ccc(F)cc2F)cc1

IC50 ([1]; Plasmodium falciparum, 48 h): 93.8 µM
Compound: COc1ccc(C(=O)/C=C/c2ccc(C)cc2)c(OC)c1

IC50 ([1]; Plasmodium falciparum, 48 h): 25.4 µM
Compound: Cc1ccc(/C=C/C(=O)c2ccc(O)cc2)cc1

IC50 ([1]; Plasmodium falciparum, 48 h): 20.9 µM
Compound: CCCCc1ccc(/C=C/C(=O)c2ccc(O)cc2)cc1
